# Data published in ChEMBL document CHEMBL4400512, “Searching for new agents active against Candida albicans biofilm: A series of indole derivatives, design, synthesis and biological evaluation” (Eur J Med Chem, 2019).
# Tests used:
# [1] = Toxicity in Galleria mellonella larvae assessed as larval survival at 1000 ug/ml after 72 hrs relative to control
# Method in brief: (§1)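 Ten healthy larvae per group, stored at 15°C in the dark. Each got a 20 µL injection into the haemocoel via the last left proleg, with compound freshly made in sterile water containing <1% v/v DMSO. Larvae were incubated at 30°C and survival scored every 24 h; death was no movement on stimulation plus cuticle discolouration. Controls were untreated, pierced-only and vehicle. Mean % survival of two independent experiments.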
# [2] = test system: Candida albicans; experiment: Antibiofilm activity against Candida albicans ATCC 10261 assessed as inhibition of mature biofilm formation by XTT reduction assay; format: functional
# Method in brief: (§2)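 Biofilm method of Pierce et al. Biofilms were treated either during formation or once mature (24 h preformed). Metabolic activity of the cells within the biofilm was read by XTT reduction. BMIC50 is the lowest concentration giving a 50% drop in metabolic activity versus the untreated growth control. At least two experiments on separate dates, triplicate, reported as median.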
# [3] = test system: Candida albicans; experiment: Antibiofilm activity against Candida albicans ATCC 10231 assessed as inhibition of mature biofilm formation by XTT reduction assay; format: functional
# Method in brief: (§3)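 Biofilm assay after Pierce et al., with compound applied either during biofilm formation or to 24 h pre-formed (mature) biofilm. Read-out is metabolic activity of cells in the biofilm by XTT reduction. BMIC50 is the lowest concentration giving a 50% drop relative to untreated growth control. Tested in triplicate, at least two experiments on separate dates; median reported.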
# [4] = test system: Candida albicans; experiment: Antifungal activity against planktonic form of Candida albicans ATCC 10231 by broth microdilution method; format: organism-based; settings: in vitro
# Method in brief: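 CLSI M27-A3 broth microdilution. Cells grown on Sabouraud dextrose agar at 35°C for 24 h; final inoculum 1×10^3–5×10^3 cells/mL. Compounds from DMSO stocks, final DMSO below 1%, final range 256–0.25 µg/mL. Controls were DMSO 1% and fluconazole reference. MIC50 is the lowest concentration giving ≥50% growth inhibition. Three independent experiments in duplicate; median reported.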
# [5] = test system: Candida albicans; experiment: Antibiofilm activity against Candida albicans ATCC 10231 assessed as inhibition of biofilm formation by XTT reduction assay; format: functional; method in brief: as §3
# [6] = Toxicity in Galleria mellonella larvae assessed as larval survival at 100 ug/ml after 72 hrs relative to control; method in brief: as §1
# [7] = Toxicity in Galleria mellonella larvae assessed as larval survival at 100 ug/ml after 48 hrs relative to control; method in brief: as §1
# [8] = Toxicity in Galleria mellonella larvae assessed as larval survival at 1000 ug/ml after 24 hrs relative to control; method in brief: as §1
# [9] = test system: Candida albicans; experiment: Antibiofilm activity against Candida albicans PMC 1042 assessed as inhibition of mature biofilm formation by XTT reduction assay; format: functional; method in brief: as §2
# [10] = test system: Candida albicans; experiment: Antifungal activity against planktonic form of Candida albicans PMC 1082 by broth microdilution method; format: organism-based; settings: in vitro
# Method in brief: (§4)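 Broth microdilution per CLSI M27-A3 and M27-S4. Strains were grown on Sabouraud dextrose agar at 35°C for 24 h. Final inoculum 1×10^3–5×10^3 cells/mL. Compounds were dissolved in DMSO (final <1%); 1% DMSO served as control. Final range 256–0.25 µg/mL. MIC50 is the lowest concentration giving ≥50% growth inhibition. Three independent experiments in duplicate, median; fluconazole as reference.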
# [11] = Toxicity in Galleria mellonella larvae assessed as larval survival at 1000 ug/ml after 48 hrs relative to control; method in brief: as §1
# [12] = test system: Candida albicans; experiment: Antifungal activity against planktonic form of Candida albicans ATCC 10261 by broth microdilution method; format: organism-based; settings: in vitro; method in brief: as §4
# [13] = Toxicity in Galleria mellonella larvae assessed as larval survival at 10 ug/ml after 48 hrs relative to control; method in brief: as §1
# [14] = Toxicity in Galleria mellonella larvae assessed as larval survival at 10 ug/ml after 72 hrs relative to control; method in brief: as §1
# [15] = Toxicity in Galleria mellonella larvae assessed as larval survival at 500 ug/ml after 24 hrs relative to control; method in brief: as §1
# [16] = test system: Candida albicans; experiment: Antibiofilm activity against Candida albicans PMC 1082 assessed as inhibition of biofilm formation by XTT reduction assay; format: functional; method in brief: as §2
# [17] = test system: Candida albicans; experiment: Antifungal activity against planktonic form of Candida albicans PMC 1042 by broth microdilution method; format: organism-based; settings: in vitro; method in brief: as §4
# [18] = Toxicity in Galleria mellonella larvae assessed as larval survival at 500 ug/ml after 48 hrs relative to control; method in brief: as §1
# [19] = Toxicity in Galleria mellonella larvae assessed as larval survival at 10 ug/ml after 24 hrs relative to control; method in brief: as §1
# [20] = Toxicity in Galleria mellonella larvae assessed as larval survival at 50 ug/ml after 48 hrs relative to control; method in brief: as §1
# [21] = Toxicity in Galleria mellonella larvae assessed as larval survival at 100 ug/ml after 24 hrs relative to control; method in brief: as §1
# [22] = test system: Candida albicans; experiment: Antibiofilm activity against Candida albicans PMC 1042 assessed as inhibition of biofilm formation by XTT reduction assay; format: functional; method in brief: as §2
# [23] = test system: Candida albicans; experiment: Antibiofilm activity against Candida albicans PMC 1082 assessed as inhibition of mature biofilm formation by XTT reduction assay; format: functional; method in brief: as §2
# [24] = Toxicity in Galleria mellonella larvae assessed as larval survival at 50 ug/ml after 24 hrs relative to control; method in brief: as §1
# [25] = Toxicity in Galleria mellonella larvae assessed as larval survival at 500 ug/ml after 72 hrs relative to control; method in brief: as §1
# [26] = Toxicity in Galleria mellonella larvae assessed as larval survival at 50 ug/ml after 72 hrs relative to control; method in brief: as §1
# [27] = test system: Candida albicans; experiment: Antibiofilm activity against Candida albicans ATCC 10261 assessed as inhibition of biofilm formation by XTT reduction assay; format: functional; method in brief: as §2
# [28] = Toxicity in Galleria mellonella larvae assessed as larval survival at 5 ug/ml after 48 hrs relative to control; method in brief: as §1
# [29] = Toxicity in Galleria mellonella larvae assessed as larval survival at 5 ug/ml after 24 hrs relative to control; method in brief: as §1
# [30] = Toxicity in Galleria mellonella larvae assessed as larval survival at 5 ug/ml after 72 hrs relative to control; method in brief: as §1
compound,measurement,setting,value
CC(C)Cc1ccc(C(C)C(=O)NCCc2c[nH]c3ccccc23)cc1 (stereo not drawn),survival at 72 h,[1],100%
same,MBIC50,[2],8 µg/mL
same,MBIC50,[3],8 µg/mL
same,MIC50,[4],> 128 µg/mL
same,MBIC50,[5],16 µg/mL
same,survival at 72 h,[6],100%
same,survival at 48 h,[7],100%
same,survival at 24 h,[8],100%
same,MBIC50,[9],2 µg/mL
same,MIC50,[10],> 256 µg/mL
same,survival at 48 h,[11],100%
same,MIC50,[12],> 256 µg/mL
same,survival at 48 h,[13],100%
same,survival at 72 h,[14],100%
same,survival at 24 h,[15],100%
same,MBIC50,[16],8 µg/mL
same,MIC50,[17],> 256 µg/mL
same,survival at 48 h,[18],100%
same,survival at 24 h,[19],100%
same,survival at 48 h,[20],100%
same,survival at 24 h,[21],100%
same,MBIC50,[22],8 µg/mL
same,MBIC50,[23],4 µg/mL
same,survival at 24 h,[24],100%
same,survival at 72 h,[25],100%
same,survival at 72 h,[26],100%
same,MBIC50,[27],8 µg/mL
O=[N+]([O-])c1ccc(N2CCN(Cc3c[nH]c4ccccc34)CC2)cc1,MBIC50,[2],8 µg/mL
same,MBIC50,[3],4 µg/mL
same,MIC50,[4],> 128 µg/mL
same,MBIC50,[5],>128 µg/mL
same,survival at 72 h,[6],100%
same,survival at 48 h,[7],100%
same,MBIC50,[9],2 µg/mL
same,MIC50,[10],> 256 µg/mL
same,MIC50,[12],> 256 µg/mL
same,survival at 48 h,[13],100%
same,survival at 72 h,[14],100%
same,survival at 24 h,[15],100%
same,survival at 48 h,[28],100%
same,survival at 24 h,[29],100%
same,MBIC50,[16],32 µg/mL
same,MIC50,[17],> 256 µg/mL
same,survival at 48 h,[18],100%
same,survival at 24 h,[19],100%
same,survival at 48 h,[20],100%
same,survival at 24 h,[21],100%
same,MBIC50,[22],32 µg/mL
same,MBIC50,[23],2 µg/mL
same,survival at 24 h,[24],100%
same,survival at 72 h,[25],100%
same,survival at 72 h,[30],100%
same,survival at 72 h,[26],100%
same,MBIC50,[27],32 µg/mL
Brc1ccc(CNCCc2c[nH]c3ccccc23)cc1,MBIC50,[2],8 µg/mL
same,MBIC50,[3],8 µg/mL
same,MIC50,[4],64 µg/mL
same,MBIC50,[5],8 µg/mL
same,survival at 72 h,[6],100%
same,survival at 48 h,[7],100%
same,MBIC50,[9],2 µg/mL
same,MIC50,[10],32 µg/mL
same,MIC50,[12],32 µg/mL
same,survival at 48 h,[13],100%
same,survival at 72 h,[14],100%
same,survival at 24 h,[15],100%
same,survival at 48 h,[28],100%
same,survival at 24 h,[29],100%
same,MBIC50,[16],8 µg/mL
same,MIC50,[17],16 µg/mL
same,survival at 48 h,[18],100%
same,survival at 24 h,[19],100%
same,survival at 48 h,[20],100%
same,survival at 24 h,[21],100%
same,MBIC50,[22],8 µg/mL
same,MBIC50,[23],4 µg/mL
same,survival at 24 h,[24],100%
same,survival at 72 h,[25],100%
same,survival at 72 h,[30],100%
same,survival at 72 h,[26],100%
same,MBIC50,[27],8 µg/mL
c1ccc2cc(CNCCc3c[nH]c4ccccc34)ccc2c1,MBIC50,[2],8 µg/mL
same,MBIC50,[3],2 µg/mL
same,MIC50,[4],16 µg/mL
same,MBIC50,[5],8 µg/mL
same,survival at 72 h,[6],100%
same,survival at 48 h,[7],100%
same,MBIC50,[9],2 µg/mL
same,MIC50,[10],32 µg/mL
same,MIC50,[12],32 µg/mL
same,survival at 48 h,[13],100%
same,survival at 72 h,[14],100%
same,survival at 24 h,[15],100%
same,survival at 48 h,[28],100%
same,survival at 24 h,[29],100%
same,MBIC50,[16],8 µg/mL
same,MIC50,[17],128 µg/mL
same,survival at 48 h,[18],100%
same,survival at 24 h,[19],100%
same,survival at 48 h,[20],90%
same,survival at 24 h,[21],100%
same,MBIC50,[22],8 µg/mL
same,MBIC50,[23],2 µg/mL
same,survival at 24 h,[24],90%
same,survival at 72 h,[25],100%
same,survival at 72 h,[30],100%
same,survival at 72 h,[26],90%
same,MBIC50,[27],8 µg/mL
